Laboratory results taken from publication PMC3641321 (Blood Cancer Journal, 2013).
Values joined by “and” are separate entries in the source; they are usually repeats but may differ in a detail not shown here. Identical values can stand only once. “Also recorded” adds a separate entry of the source. Marks after values point to notes of the source that are not given here. Values belong to the compound of their own block, whether it stands above or below them.

Legend:
TEL-JAK1 = TEL-JAK1 (Homo sapiens, UniProt P23458+P41212); test: AlphaScreen SureFire pSTAT5 assay, Ba/F3 TEL-JAK1; format: cell-based
Sequence of TEL-JAK1 (P23458 875-1154 limits assumed, one chain of several): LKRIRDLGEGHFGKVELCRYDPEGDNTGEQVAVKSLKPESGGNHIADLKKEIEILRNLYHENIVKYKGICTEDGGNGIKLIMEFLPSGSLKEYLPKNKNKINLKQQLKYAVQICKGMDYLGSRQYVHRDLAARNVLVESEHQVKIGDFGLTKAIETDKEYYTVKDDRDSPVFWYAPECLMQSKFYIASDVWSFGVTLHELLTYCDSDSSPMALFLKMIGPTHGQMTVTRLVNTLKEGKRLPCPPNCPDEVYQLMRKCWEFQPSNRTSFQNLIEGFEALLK

TEL-JAK2 = TEL-JAK2 (Homo sapiens, UniProt O60674+P41212); test: AlphaScreen SureFire pSTAT5 assay, Ba/F3 TEL-JAK2; format: cell-based
Sequence of TEL-JAK2 (O60674 840-1132 limits assumed, one chain of several): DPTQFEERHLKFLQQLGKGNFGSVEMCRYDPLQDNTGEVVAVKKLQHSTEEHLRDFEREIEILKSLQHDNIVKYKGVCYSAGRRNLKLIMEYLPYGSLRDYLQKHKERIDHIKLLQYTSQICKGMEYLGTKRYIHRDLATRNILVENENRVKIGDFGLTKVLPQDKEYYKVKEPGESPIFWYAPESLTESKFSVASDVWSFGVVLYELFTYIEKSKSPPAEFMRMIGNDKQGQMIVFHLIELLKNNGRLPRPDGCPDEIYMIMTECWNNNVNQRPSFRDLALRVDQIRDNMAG

TEL-JAK3 = TEL-JAK3 (Homo sapiens, UniProt P41212+P52333); test: AlphaScreen SureFire pSTAT5 assay, Ba/F3 TEL-JAK3; format: cell-based
JAK2V617F [1] = biological target: T1, JAK2V617F (Homo sapiens, UniProt O60674, V617F); test: AlphaScreen SureFire pSTAT5 assay, Ba/F3-JAK2V617F; format: cell-based
T1 sequence (O60674 whole entry V617F): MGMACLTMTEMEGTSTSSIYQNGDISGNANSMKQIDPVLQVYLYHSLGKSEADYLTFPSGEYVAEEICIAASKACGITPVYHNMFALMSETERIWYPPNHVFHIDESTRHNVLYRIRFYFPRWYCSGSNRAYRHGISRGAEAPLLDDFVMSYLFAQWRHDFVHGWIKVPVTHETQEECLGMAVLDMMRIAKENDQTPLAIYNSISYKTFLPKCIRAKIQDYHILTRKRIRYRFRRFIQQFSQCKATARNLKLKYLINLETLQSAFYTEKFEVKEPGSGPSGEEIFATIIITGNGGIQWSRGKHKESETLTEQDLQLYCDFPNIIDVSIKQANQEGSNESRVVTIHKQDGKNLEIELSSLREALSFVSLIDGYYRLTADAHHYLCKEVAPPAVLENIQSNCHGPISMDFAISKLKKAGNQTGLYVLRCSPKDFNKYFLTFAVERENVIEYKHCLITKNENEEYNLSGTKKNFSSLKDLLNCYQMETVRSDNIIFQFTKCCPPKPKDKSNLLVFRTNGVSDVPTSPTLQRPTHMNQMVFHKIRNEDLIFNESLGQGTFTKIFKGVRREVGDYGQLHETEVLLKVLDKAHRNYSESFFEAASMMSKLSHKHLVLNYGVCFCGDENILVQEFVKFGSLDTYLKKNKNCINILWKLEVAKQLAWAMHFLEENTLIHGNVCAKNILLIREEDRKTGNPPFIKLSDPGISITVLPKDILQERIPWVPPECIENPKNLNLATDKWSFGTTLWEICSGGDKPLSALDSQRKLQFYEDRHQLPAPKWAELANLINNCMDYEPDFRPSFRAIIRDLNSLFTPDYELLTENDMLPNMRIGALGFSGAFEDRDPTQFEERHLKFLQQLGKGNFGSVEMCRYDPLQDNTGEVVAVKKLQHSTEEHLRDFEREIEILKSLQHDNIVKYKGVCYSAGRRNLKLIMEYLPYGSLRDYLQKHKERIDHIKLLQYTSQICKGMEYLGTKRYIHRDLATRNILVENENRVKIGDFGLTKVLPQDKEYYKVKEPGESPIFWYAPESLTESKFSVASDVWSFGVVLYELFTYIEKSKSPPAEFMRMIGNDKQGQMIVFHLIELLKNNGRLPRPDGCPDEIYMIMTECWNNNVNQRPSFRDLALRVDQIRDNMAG

[2] = biological target: IL-3-activated wild-type JAK2 (Homo sapiens, UniProt O60674); test: AlphaScreen SureFire pSTAT5 assay, IL-3-stimulated Ba/F3 wild-type JAK2; format: cell-based
Sequence of IL-3-activated wild-type JAK2 (O60674 whole entry): as the sequence (O60674 whole entry V617F) above, with F617V counted along it

[3] = test system: Ba/F3 cells expressing JAK2V617F; test: MTS cell proliferation assay, Ba/F3 JAK2V617F; format: cell-based, murine; details: Mus musculus, BaF3, 72 h, read-out: Cell proliferation assay V617F IC50±s.d.
JAK2 [4] = biological target: T2, JAK2 (Homo sapiens, UniProt O60674); test: JAK LanthaScreen Kinase Assay; details: Biochemical measurement of JAK inhibition, JAK2 IC50±s.d., Table 1
T2 sequence (O60674 whole entry): as the sequence (O60674 whole entry V617F) above, with F617V counted along it

JAK3 = biological target: T3, JAK3 (Homo sapiens, UniProt P52333); test: JAK LanthaScreen Kinase Assay; details: second-tier biochemical / LanthaScreen assay
T3 sequence (P52333 1-1124): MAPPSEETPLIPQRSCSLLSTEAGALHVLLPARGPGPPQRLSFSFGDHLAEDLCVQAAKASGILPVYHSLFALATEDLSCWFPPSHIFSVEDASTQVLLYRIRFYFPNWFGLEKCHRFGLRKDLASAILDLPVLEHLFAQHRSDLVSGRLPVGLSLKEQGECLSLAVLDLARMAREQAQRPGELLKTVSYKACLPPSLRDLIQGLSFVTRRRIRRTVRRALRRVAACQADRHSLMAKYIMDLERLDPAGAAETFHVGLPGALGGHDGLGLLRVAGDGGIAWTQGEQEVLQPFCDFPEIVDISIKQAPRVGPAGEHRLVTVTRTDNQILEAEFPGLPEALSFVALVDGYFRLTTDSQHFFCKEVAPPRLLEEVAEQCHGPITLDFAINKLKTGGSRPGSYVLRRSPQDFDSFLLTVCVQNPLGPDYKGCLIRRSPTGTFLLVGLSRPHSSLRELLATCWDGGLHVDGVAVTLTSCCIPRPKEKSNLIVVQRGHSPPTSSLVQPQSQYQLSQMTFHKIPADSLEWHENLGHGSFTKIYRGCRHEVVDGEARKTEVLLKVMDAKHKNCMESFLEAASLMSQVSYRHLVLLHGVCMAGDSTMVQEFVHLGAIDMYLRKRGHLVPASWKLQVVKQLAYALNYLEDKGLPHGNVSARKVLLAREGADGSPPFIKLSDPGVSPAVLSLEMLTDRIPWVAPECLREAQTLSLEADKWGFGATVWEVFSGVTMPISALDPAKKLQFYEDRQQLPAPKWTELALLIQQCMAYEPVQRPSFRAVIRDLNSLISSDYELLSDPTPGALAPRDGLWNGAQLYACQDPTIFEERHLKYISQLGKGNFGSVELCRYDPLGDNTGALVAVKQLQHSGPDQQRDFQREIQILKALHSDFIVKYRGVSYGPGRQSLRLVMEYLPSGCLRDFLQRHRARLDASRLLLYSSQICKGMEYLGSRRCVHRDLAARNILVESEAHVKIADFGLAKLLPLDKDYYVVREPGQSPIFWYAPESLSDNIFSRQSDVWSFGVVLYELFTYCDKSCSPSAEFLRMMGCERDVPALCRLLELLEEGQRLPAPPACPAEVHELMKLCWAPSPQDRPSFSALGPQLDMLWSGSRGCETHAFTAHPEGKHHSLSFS

JAK3/JAK1 heterodimer = JAK3/JAK1 heterodimer (Homo sapiens, UniProt P23458+P52333); test: Cellomics pSTAT5 assay, IL-2-stimulated NK-92 cells; format: cell-based
Sequence of JAK3/JAK1 heterodimer (P23458 whole entry, one chain of several): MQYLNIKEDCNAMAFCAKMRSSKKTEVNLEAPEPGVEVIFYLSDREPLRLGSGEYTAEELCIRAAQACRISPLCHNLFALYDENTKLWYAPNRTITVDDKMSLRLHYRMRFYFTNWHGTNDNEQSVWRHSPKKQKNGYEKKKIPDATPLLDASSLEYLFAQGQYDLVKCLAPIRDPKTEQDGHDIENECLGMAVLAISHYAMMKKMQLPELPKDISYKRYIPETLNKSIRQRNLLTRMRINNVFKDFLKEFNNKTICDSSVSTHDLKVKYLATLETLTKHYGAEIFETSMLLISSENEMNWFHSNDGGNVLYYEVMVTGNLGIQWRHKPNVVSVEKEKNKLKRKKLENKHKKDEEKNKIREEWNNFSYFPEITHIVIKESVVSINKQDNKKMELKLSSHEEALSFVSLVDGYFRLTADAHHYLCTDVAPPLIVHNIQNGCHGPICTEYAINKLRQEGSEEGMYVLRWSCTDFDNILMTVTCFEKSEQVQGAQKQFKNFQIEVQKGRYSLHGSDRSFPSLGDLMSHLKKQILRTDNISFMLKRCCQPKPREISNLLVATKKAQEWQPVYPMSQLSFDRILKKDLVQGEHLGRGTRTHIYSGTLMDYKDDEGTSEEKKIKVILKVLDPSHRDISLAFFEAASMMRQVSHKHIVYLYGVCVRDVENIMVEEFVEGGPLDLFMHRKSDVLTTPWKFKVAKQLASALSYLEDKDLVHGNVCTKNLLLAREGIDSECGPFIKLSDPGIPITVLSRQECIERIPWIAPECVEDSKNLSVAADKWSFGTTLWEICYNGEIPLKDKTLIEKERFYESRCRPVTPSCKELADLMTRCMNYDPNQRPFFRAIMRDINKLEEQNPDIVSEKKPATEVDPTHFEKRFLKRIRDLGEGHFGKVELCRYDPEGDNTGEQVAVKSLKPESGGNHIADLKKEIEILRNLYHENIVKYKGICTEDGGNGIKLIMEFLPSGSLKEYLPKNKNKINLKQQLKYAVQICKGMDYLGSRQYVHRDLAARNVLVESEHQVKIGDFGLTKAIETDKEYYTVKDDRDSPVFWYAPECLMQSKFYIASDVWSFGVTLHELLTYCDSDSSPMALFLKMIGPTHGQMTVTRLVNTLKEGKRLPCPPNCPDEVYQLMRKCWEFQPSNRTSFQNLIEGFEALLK
Sequence of JAK3/JAK1 heterodimer (P14784 27-551 partner, one chain of several): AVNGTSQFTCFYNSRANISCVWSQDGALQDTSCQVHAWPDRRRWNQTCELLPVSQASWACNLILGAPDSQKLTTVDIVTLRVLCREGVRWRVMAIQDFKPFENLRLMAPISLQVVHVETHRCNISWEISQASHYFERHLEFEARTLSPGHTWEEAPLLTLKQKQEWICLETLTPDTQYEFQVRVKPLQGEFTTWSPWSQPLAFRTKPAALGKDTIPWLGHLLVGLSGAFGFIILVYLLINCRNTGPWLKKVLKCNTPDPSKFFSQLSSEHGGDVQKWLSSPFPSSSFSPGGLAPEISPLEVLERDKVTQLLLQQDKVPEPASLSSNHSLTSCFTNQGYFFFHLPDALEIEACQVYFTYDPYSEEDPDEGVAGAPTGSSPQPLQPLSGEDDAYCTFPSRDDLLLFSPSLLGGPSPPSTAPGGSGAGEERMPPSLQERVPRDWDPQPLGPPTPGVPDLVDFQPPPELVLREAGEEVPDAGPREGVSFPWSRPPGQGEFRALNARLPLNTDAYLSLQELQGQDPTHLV
Sequence of JAK3/JAK1 heterodimer (P31785 23-369 partner, one chain of several): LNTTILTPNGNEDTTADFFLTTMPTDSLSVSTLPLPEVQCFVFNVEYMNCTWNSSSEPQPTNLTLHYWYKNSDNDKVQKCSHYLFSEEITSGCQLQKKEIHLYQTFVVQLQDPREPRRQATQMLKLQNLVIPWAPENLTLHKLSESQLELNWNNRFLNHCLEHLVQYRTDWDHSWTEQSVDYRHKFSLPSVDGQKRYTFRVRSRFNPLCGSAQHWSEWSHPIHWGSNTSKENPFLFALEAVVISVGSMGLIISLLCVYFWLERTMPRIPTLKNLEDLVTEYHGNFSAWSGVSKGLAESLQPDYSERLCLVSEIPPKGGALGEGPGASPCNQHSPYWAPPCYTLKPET
Procedure, shortened: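 NK-92 cells were kept overnight in MEM Alpha with 0.3% FBS and 0.3% horse serum, then plated with DMSO or a 10-point 1:3 dilution series (20 to 0.001 μM) for 10 min. IL-2 (0.5 μg/ml) was then added for 20 min. Cells were fixed, stained for pSTAT5 (pY694) with Alexa Fluor 647 and Hoechst, and imaged. IC50 came from a four-parameter logistic fit.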

[5] = test system: cytotoxic T-cells, CD3+CD8a+; test: 14-day rat immunotoxicology, flow cytometry; format: in vivo, Sprague-Dawley rats; details: for Change in cytotoxic T-cells, CD3+CD8a+, peripheral blood / Change in cytotoxic T-cells, CD3+CD8a+, spleen: gavage, Compound 1 15 mg/kg, Compound 2 (LY2784544) 30 mg/kg; for Percentage of T-cytotoxic cells (peripheral blood and splenic): pharmacologically active exposures, result in words
JAK2 [6] = biological target: T2, JAK2; test: Cellomics pSTAT5 assay, EPO-stimulated TF-1 cells; format: cell-based
Procedure, shortened: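 TF-1 cells were starved overnight in RPMI with 0.6% FBS, then plated at 2 × 10^5 cells/well with DMSO or a 10-point 1:3 dilution series (20 to 0.001 μM). After 10 min, erythropoietin (1.6 units/ml) was added for 20 min. Cells were fixed, stained with anti-pSTAT5 (pY694) Alexa Fluor 647 and Hoechst, and imaged. IC50 came from a four-parameter logistic fit.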

[7] = test system: Ba/F3 cells expressing JAK2V617F; test: Caspase-Glo 3/7 apoptosis assay; format: cell-based, murine; details: Mus musculus, BaF3, 18 h, read-out: Induction of apoptosis EC50 (Caspase3/7-glo)
[8] = test system: JAK2V617F signaling in Ba/F3-JAK2V617F-GFP ascitic tumor cells; test: In vivo target inhibition, pSTAT5 in mouse ascitic tumor model; parameters: species or system SCID mice
Procedure, shortened: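 Ascitic tumors were grown in CB17 SCID mice for 7 days after intraperitoneal implantation of 1 × 10^7 Ba/F3-JAK2V617F-GFP cells. A single oral gavage dose (2.5–80.0 mg/kg, six animals/group) was given and tumor cells were collected 30 min later. For time courses, 20, 40 or 80 mg/kg was given with collection at 0.25–6.0 h. Cells were fixed, stained 2 h for pSTAT5 (pY694), and analysed by flow cytometry. Statistics used ANOVA with Dunnett's test and a four-parameter logistic fit.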

[9] = test system: Ba/F3-JAK2V617F-GFP tumor burden; test: 14-day in vivo efficacy, JAK2V617F-induced mouse MPN model; parameters: species or system SCID mice
Procedure, shortened: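 SCID mice received 1 × 10^7 Ba/F3-JAK2V617F-GFP cells intravenously (six mice/group). Twice-daily oral gavage at 2.5–80.0 mg/kg started 7 days after infusion and ran 14 days. Endpoints were complete blood counts from cardiac puncture, spleen weight, and FACS of splenocytes for total number and percentage of GFP-positive cells. Dunnett's test at α=0.05.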

[10] = test system: Ba/F3-JAK2V617F-GFP tumor cells, erythroid progenitors, peripheral blood counts; test: 8-day mouse hematologic disease model, hematopoiesis; format: in vivo, SCID mice; details: result in words
Procedure, shortened: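 This was an 8-day version of the intravenous Ba/F3-JAK2V617F-GFP SCID mouse model. Dosing at 5, 20, 40 or 80 mg/kg began one day before tumor cell infusion and continued twice daily for 8 days. Splenocytes were analysed by FACS for GFP-positive tumor cells and for erythroid progenitors stained with Ter119-APC and CD71-PE, with 7-AAD excluding nonviable cells. Peripheral blood counts were also taken.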

[11] = 14-day rat pilot toxicology study; format: in vivo; details: 30, 60, or 100 mg/kg
JAK2V617F [12] = biological target: T1, JAK2V617F; test: Western blot pSTAT5, Ba/F3 JAK2V617F; format: cell-based; details: 50 nM–20 μM, 2 h
wild-type JAK2 = wild-type JAK2 (Homo sapiens, UniProt O60674); test: Western blot pSTAT5, IL-3-stimulated Ba/F3 wild-type JAK2; format: cell-based; details: Ba/F3 wild-type JAK2, 50 and 200 nM
Sequence of wild-type JAK2 (O60674 whole entry): as the sequence (O60674 whole entry V617F) above, with F617V counted along it

JAK2V617F [13] = biological target: T1, JAK2V617F; test: Western blot pSTAT5, HEK293T JAK2V617F; format: cell-based; details: HEK293 cells expressing JAK2V617F, 1 h
JAK2 H538Q = JAK2 H538Q (Homo sapiens, UniProt O60674, H538Q); test: Western blot pSTAT5, HEK293T JAK2 H538Q; format: cell-based; details: HEK293 cells expressing JAK2 H538Q, 1 h
Sequence of JAK2 H538Q (O60674 whole entry H538Q): as the sequence (O60674 whole entry V617F) above, with H538Q, F617V counted along it

JAK2 R564Q = JAK2 R564Q (Homo sapiens, UniProt O60674, R564Q); test: Western blot pSTAT5, HEK293T JAK2 R564Q; format: cell-based; details: HEK293 cells expressing JAK2 R564Q, 1 h
Sequence of JAK2 R564Q (O60674 whole entry R564Q): as the sequence (O60674 whole entry V617F) above, with R564Q, F617V counted along it

JAK2Y931C = JAK2Y931C (Homo sapiens, UniProt O60674, Y931C); test: Western blot pSTAT5, HEK293T JAK2Y931C; format: cell-based; details: HEK293 cells expressing JAK2Y931C, 1 h
Sequence of JAK2Y931C (O60674 whole entry Y931C): as the sequence (O60674 whole entry V617F) above, with F617V, Y931C counted along it

IC50 (TEL-JAK1): 663 ± 74 nM | IC50 (TEL-JAK2): 139 ± 47 nM | IC50 (TEL-JAK3): 2.55 ± 0.345 µM | IC50 (JAK2V617F [1]): 19 ± 13 nM | IC50 [2]: 181 ± 132 nM | IC50 [3]: 43 ± 1 nM
SMILES: Cc1cc(Nc2nc(N[C@@H](C)c3ncc(F)cn3)ncc2Cl)n[nH]1 [AZD1480, reference compound]

IC50 (JAK2 [4]): 2 nM | Selectivity for JAK2 over JAK3, biochemical (JAK3): fourfold | IC50 (JAK3/JAK1 heterodimer): 228 ± 76 nM
SMILES: Cc1cc(Nc2ccc3ncn([C@@H]4CCc5ccc(F)cc54)c3n2)[nH]n1.Cl.Cl [Compound 1, 3-[(1R)-6-fluoro-2,3-dihydro-1H-inden-1-yl]-N-(3-methyl-1H-pyrazol-5-yl)-3H-imidazo[4,5-b]pyridin-5-amine dihydrochloride]
Change in cytotoxic T-cells, CD3+CD8a+, peripheral blood [5]: −39 (P<0.05) % | Change in cytotoxic T-cells, CD3+CD8a+, spleen [5]: −42 (P<0.05) ^d % | Percentage of T-cytotoxic cells (peripheral blood and splenic) [5]: statistically significant decrease

SMILES: Cc1cc(Nc2cc(CN3CCOCC3)c3nc(C)c(Cc4ccc(Cl)cc4F)n3n2)n[nH]1 [LY2784544, 3-(4-chloro-2-fluorobenzyl)-2-methyl-N-(5-methyl-1H-pyrazol-3-yl)-8-(morpholinomethyl)imidazo[1,2-b]pyridazin-6-amine]
IC50 (JAK2 [6]): 45 ± 19 nM | IC50 (JAK3/JAK1 heterodimer): 942 ± 255 nM | Change in cytotoxic T-cells, CD3+CD8a+, peripheral blood [5]: No change | Change in cytotoxic T-cells, CD3+CD8a+, spleen [5]: No change | Percentage of T-cytotoxic cells (peripheral blood and splenic) [5]: did not decrease | IC50 (TEL-JAK1): 2900 ± 486 nM | IC50 (TEL-JAK2): 191 ± 36 nM | IC50 (TEL-JAK3): 4.74 ± 0.738 µM | IC50 [3]: 55 ± 4 nM | EC50 [7]: 113 ± 0.023 nM | TEC50, plasma concentration to inhibit 50% of STAT5 phosphorylation ([8]; 30 min after oral dosing): 699.0 ng/ml and 1.49 μM | Duration of statistically significant inhibition of STAT5 phosphorylation ([8]; single 40 mg/kg oral dose): at least 2 h | Duration of statistically significant inhibition of STAT5 phosphorylation ([8]; single 80 mg/kg oral dose): at least 6 h | TED50, dose to inhibit 50% of STAT5 phosphorylation ([8]; single oral dose, 30 min after dosing, ascitic tumor cells): 12.7 mg/kg | Spleen mass reduction ([9]; 20 mg/kg BID, 14 days): about 20% | Decrease in GFP-positive Ba/F3-JAK2V617F cells ([9]; 20 mg/kg BID, 14 days, spleen): ~50% | Reduction of the number of Ba/F3 cells expressing JAK2V617F ([9]; 20, 40 or 80 mg/kg, BID): ≥ 50% | TED50 for tumor burden reduction ([9]; oral, twice daily, 14 days, Ba/F3-JAK2V617F-GFP cells in spleen): 13.7 mg/kg | Percentage of Ba/F3-JAK2V617F-GFP-positive cells in spleen ([10]; 40 mg/kg (P=8 × 10^−4) and 80 mg/kg (P=8 × 10^−7) BID, 8 days): significantly reduced | Effect on erythroid progenitor (CD71+/Ter119+) cells ([10]; 5–80 mg/kg BID, 8 days): no effect; also recorded: did not affect | Effect on peripheral blood reticulocytes ([10]; 5–80 mg/kg BID, 8 days): no effect; also recorded: did not reduce | Effect on platelets [10]: no effect | Gastric- and intestine-related toxicity [11]: No gastric- and intestine-related toxicity was observed | Inhibition of STAT5 phosphorylation, western blot (JAK2V617F [12]): potently inhibited | Inhibition of IL-3-stimulated STAT5 phosphorylation, western blot (wild-type JAK2): marginal inhibition | Inhibition of STAT5 phosphorylation, western blot (JAK2V617F [13]): effectively inhibited | Inhibition of STAT5 phosphorylation, western blot (JAK2 H538Q): effectively inhibited | Inhibition of STAT5 phosphorylation, western blot (JAK2 R564Q): effectively inhibited | Inhibition of STAT5 phosphorylation, western blot (JAK2Y931C): much less potency
